The target in series [1] is T1, Leucine-rich repeat serine/threonine-protein kinase 2 (Homo sapiens, UniProt Q5S007, G2019S). In words: Inhibition of LRRK2 G2019S mutant (unknown origin) by TR-FRET assay. A digest of the protocol:
(§1)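 HTRF assay with GST-LRRK2 (G2019S or wild type) measuring inhibition of LRRKtide phosphorylation. Biotinylated LRRKtide substrate; detection with Eu(K)-labelled anti-phospho-Moesin antibody plus streptavidin-XL665, read at 620 and 665 nm. Ratio taken as wild-type IC50 over G2019S IC50.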
(Time-resolved FRET reads energy transfer from a long-lived donor to a nearby acceptor.)

A short description of series [2]: Kinetic solubility of the compound in isotonic buffer at pH 7.4. It counts as physicochemical. The following applies: read-out: Kinetic_solubility.
Series [3] has as its target Leucine-rich repeat serine/threonine-protein kinase 2 (Homo sapiens, UniProt Q5S007). In words: Inhibition of wild type LRRK2 (unknown origin) by TR-FRET assay. The essentials:
as §1

The subject of the next series is P-gp. Nature of the series: Efflux ratio in P-gp (unknown origin) mediated drug transport. It counts as ADME. Conditions: human, not told.
Series [4] can be described thus: Permeability of the compound. It counts as ADME. Conditions: not told; read-out: permeability.
For series [5], the species on record is Homo sapiens. In words: Selectivity ratio of IC50 for wild type LRRK2 (unknown origin) to IC50 for LRRK2 G2019S mutant (unknown origin). A digest of the protocol:
as §1

Series [6] deals with T1, Leucine-rich repeat serine/threonine-protein kinase 2. Nature of the series: Inhibition of LRRK2 G2019S mutant (unknown origin) transfected in HEK293 cells assessed decrease in S935 autophosphorylation. Type of series: cell-based. The essentials: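 HEK293 cells stably transfected with LRRK2 G2019S; kinase inhibition read as decrease in LRRK2 S935 phosphorylation.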
Series [7] relates to Liver microsomes. Nature of the series: Metabolic stability in rat liver microsomes after 30 mins. Type of series: ADME, Microsome. The following applies: 0.5 h. The essentials: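 Compound incubated with NADPH-supplemented rat liver microsomes at 37 °C for 30 min; parent consumption and sulfoxide/sulfone metabolite formation monitored.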
Series [8] addresses Dual specificity protein kinase TTK (Homo sapiens) (UniProt P33981). In words: Inhibition of Ttk (unknown origin) at 1 uM. A digest of the protocol:
(§2)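 Single-point panel run by an outside contract lab: inhibition of each of 40 selected kinases measured at 1 µM test compound; percent inhibition reported.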

Series [9] has as its system Liver microsomes. Nature of the series: Metabolic stability in human liver microsomes. It counts as ADME, Microsome. (Liver microsomes are vesicles of endoplasmic reticulum, rich in cytochrome P450 enzymes.)
In series [10] the target is Tyrosine-protein kinase SYK (Homo sapiens) (UniProt P43405). In words: Inhibition of Syk (unknown origin) at 1 uM. A digest of the protocol: as §2
Series [11] addresses Aurora kinase A (Homo sapiens) (UniProt O14965). In words: Inhibition of Aurora A (unknown origin) at 1 uM. A digest of the protocol:
as §2

For series [12], the target named is Receptor tyrosine-protein kinase erbB-4 (Homo sapiens) (UniProt Q15303). Nature of the series: Inhibition of ErbB4 (unknown origin) at 1 uM. A digest of the protocol: as §2
For series [13], the target named is Phosphatidylinositol 4,5-bisphosphate 3-kinase catalytic subunit alpha isoform (Homo sapiens) (UniProt P42336). In words: Inhibition of PIK3CA (unknown origin) at 1 uM. The essentials:
as §2

For series [14], the target named is Serine/threonine-protein kinase Chk1 (Homo sapiens) (UniProt O14757). Nature of the series: Inhibition of Chek1 (unknown origin) at 1 uM. A digest of the protocol:
as §2

Series [15] addresses Tyrosine-protein kinase JAK1 (Homo sapiens) (UniProt P23458). Nature of the series: Inhibition of Jak1 (unknown origin) at 1 uM. A digest of the protocol:
as §2

The target in series [16] is Cyclin-dependent kinase 5/CDK5 activator 1 (Homo sapiens) (UniProt Q00535+Q15078). In words: Inhibition of CDK5/p25 (unknown origin) at 1 uM. It counts as protein-complex assay. A digest of the protocol: as §2
Series [17] addresses Glycogen synthase kinase-3 beta (Homo sapiens) (UniProt P49841). Nature of the series: Inhibition of GSK3beta (unknown origin) at 1 uM. The essentials: as §2
Series [18] addresses Cyclin-dependent kinase 1/cyclin B1 (Homo sapiens) (UniProt P06493+P14635). Nature of the series: Inhibition of CDK1/Cyclin B (unknown origin) at 1 uM. Type of series: protein-complex assay. A digest of the protocol: as §2
Series [19] has as its target Receptor-type tyrosine-protein kinase FLT3 (Homo sapiens) (UniProt P36888). Nature of the series: Inhibition of Flt3 (unknown origin) at 1 uM. A digest of the protocol: as §2
In series [20] the target is RAF proto-oncogene serine/threonine-protein kinase (Homo sapiens) (UniProt P04049). In words: Inhibition of Raf1 (unknown origin) at 1 uM. A digest of the protocol:
as §2

In series [21] the target is Tyrosine-protein kinase ABL1 (Homo sapiens) (UniProt P00519). Nature of the series: Inhibition of Abl1 (unknown origin) at 1 uM. The essentials: as §2
The species named for series [22] is Homo sapiens. Nature of the series: Inhibition of MAPK (unknown origin) at 1 uM. The essentials: as §2
Series [23] addresses Platelet-derived growth factor receptor alpha (Homo sapiens) (UniProt P16234). In words: Inhibition of PDGFRalpha (unknown origin) at 1 uM. A digest of the protocol: as §2
The target of series [24] is RAC-alpha serine/threonine-protein kinase (Homo sapiens) (UniProt P31749). In words: Inhibition of Akt1 (unknown origin) at 1 uM. A digest of the protocol: as §2
In series [25] the target is Macrophage colony-stimulating factor 1 receptor (Homo sapiens) (UniProt P07333). Nature of the series: Inhibition of CSF1R (unknown origin) at 1 uM. The essentials: as §2
Series [26] addresses Proto-oncogene tyrosine-protein kinase receptor Ret (Homo sapiens) (UniProt P07949). In words: Inhibition of Ret (unknown origin) at 1 uM. A digest of the protocol:
as §2

Series [27] concerns the target Serine/threonine-protein kinase PLK1 (Homo sapiens) (UniProt P53350). Nature of the series: Inhibition of PLK1 (unknown origin) at 1 uM. A digest of the protocol:
as §2

The structures appear in SMILES notation. Values after ≈ are worked out from the molar mass of the structure shown.

Chain of Leucine-rich repeat serine/threonine-protein kinase 2 (Homo sapiens, UniProt Q5S007) (Q5S007 whole entry): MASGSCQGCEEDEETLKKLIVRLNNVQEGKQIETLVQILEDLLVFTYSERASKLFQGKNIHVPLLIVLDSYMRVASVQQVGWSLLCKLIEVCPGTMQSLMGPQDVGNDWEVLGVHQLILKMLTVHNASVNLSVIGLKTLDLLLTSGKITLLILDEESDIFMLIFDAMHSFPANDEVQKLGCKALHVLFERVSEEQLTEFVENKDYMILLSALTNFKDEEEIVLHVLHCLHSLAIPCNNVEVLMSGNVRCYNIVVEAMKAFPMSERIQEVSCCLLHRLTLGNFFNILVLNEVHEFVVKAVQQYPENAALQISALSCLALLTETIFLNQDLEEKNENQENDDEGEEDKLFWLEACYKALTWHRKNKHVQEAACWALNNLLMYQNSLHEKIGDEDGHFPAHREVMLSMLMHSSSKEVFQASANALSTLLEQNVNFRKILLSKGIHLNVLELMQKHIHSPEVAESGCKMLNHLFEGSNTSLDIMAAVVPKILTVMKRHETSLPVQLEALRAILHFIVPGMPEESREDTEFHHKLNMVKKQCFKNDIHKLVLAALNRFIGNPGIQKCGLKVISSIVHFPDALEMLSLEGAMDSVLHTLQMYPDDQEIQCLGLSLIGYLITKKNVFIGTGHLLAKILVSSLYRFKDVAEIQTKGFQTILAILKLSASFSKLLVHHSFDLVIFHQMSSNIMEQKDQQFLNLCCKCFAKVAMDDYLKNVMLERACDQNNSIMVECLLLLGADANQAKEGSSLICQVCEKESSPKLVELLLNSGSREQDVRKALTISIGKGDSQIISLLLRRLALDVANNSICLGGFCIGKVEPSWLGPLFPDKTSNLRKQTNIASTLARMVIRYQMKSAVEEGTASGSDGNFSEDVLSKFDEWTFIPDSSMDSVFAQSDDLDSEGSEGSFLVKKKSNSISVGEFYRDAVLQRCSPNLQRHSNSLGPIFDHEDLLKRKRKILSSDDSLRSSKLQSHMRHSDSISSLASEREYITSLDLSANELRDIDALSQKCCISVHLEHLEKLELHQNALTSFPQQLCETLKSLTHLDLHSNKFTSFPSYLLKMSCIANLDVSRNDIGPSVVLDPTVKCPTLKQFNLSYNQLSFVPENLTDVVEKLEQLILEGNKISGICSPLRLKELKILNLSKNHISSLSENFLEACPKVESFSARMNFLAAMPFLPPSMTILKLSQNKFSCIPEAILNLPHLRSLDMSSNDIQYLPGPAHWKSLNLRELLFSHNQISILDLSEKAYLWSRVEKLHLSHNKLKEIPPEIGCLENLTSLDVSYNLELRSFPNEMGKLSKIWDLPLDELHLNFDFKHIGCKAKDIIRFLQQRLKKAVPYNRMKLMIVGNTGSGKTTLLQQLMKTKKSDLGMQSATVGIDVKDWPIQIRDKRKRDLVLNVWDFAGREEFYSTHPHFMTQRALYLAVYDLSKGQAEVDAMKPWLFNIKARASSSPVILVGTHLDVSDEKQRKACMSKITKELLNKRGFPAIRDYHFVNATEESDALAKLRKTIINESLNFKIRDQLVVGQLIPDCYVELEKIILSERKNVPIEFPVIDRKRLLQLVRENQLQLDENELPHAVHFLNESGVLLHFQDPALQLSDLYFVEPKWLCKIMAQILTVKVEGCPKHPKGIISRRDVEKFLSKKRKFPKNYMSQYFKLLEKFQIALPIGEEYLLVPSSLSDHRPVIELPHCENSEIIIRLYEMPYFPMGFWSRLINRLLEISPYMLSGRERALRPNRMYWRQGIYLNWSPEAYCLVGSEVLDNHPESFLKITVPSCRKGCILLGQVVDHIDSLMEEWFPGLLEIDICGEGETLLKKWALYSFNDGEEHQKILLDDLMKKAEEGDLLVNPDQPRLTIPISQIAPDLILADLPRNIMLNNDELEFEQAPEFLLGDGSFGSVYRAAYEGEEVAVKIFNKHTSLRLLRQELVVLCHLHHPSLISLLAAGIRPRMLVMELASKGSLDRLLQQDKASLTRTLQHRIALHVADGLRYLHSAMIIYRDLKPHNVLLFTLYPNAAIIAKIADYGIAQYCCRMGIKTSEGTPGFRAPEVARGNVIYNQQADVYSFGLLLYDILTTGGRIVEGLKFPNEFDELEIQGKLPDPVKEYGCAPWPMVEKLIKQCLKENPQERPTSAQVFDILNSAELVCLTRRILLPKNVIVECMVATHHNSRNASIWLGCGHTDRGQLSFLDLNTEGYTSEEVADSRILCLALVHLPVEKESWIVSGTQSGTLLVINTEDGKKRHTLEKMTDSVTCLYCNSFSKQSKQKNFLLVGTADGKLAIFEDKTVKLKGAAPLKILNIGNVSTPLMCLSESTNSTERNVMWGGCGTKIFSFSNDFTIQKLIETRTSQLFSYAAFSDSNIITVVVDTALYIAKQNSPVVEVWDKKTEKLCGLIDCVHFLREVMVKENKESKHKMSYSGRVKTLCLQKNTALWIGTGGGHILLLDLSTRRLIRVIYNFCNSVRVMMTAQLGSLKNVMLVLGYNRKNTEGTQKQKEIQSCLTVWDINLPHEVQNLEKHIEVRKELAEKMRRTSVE
T1 sequence (Q5S007 whole entry G2019S): as the sequence (Q5S007 whole entry) above, with G2019S counted along it
Chain of Receptor tyrosine-protein kinase erbB-4 (Homo sapiens) (Q15303 whole entry, canonical isoform): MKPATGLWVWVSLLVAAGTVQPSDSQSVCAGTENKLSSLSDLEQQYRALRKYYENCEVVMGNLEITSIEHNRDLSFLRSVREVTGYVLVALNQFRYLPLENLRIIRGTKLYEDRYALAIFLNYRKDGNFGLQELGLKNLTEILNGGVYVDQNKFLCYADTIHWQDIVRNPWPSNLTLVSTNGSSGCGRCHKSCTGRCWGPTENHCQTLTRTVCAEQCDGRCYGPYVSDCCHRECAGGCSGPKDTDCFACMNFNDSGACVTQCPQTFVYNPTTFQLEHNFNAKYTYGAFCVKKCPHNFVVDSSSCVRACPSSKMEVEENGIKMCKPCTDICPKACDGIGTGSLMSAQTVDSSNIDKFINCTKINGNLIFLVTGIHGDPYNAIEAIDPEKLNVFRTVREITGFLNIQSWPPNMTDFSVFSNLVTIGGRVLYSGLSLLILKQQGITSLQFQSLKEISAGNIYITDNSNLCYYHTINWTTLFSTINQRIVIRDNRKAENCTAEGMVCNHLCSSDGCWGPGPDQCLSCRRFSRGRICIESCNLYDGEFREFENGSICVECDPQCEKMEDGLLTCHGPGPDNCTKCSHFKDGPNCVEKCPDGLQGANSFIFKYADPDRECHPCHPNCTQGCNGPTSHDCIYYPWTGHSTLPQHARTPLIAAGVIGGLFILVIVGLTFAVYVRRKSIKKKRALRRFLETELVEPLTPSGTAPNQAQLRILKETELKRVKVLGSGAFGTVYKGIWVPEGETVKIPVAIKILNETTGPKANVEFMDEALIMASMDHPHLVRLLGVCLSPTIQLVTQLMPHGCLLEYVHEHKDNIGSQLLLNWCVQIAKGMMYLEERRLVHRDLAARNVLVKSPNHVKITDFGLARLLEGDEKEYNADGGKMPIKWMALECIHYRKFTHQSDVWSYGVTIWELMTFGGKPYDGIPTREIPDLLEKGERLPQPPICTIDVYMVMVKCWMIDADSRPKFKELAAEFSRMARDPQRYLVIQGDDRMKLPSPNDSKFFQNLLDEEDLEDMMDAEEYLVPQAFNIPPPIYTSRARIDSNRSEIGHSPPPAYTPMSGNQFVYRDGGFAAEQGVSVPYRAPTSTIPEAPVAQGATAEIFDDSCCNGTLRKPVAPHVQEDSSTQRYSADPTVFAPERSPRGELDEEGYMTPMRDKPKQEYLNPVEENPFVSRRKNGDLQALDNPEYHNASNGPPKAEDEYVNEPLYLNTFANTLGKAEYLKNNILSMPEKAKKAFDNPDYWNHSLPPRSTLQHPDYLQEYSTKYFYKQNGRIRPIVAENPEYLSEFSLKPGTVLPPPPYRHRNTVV
Chain of Serine/threonine-protein kinase Chk1 (Homo sapiens) (O14757 whole entry): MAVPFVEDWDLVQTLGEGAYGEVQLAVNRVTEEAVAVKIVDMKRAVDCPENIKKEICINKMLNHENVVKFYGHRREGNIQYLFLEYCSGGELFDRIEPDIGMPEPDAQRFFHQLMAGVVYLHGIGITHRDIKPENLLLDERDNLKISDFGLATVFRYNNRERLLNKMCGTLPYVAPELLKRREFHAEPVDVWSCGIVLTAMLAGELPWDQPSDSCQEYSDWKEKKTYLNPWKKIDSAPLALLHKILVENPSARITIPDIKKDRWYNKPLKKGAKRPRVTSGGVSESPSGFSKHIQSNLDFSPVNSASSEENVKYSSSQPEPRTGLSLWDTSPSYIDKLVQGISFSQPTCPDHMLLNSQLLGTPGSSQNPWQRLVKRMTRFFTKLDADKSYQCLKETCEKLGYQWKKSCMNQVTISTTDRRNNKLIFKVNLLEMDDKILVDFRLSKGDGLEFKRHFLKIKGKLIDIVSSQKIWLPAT
Chain of Glycogen synthase kinase-3 beta (Homo sapiens) (P49841 whole entry, looked up): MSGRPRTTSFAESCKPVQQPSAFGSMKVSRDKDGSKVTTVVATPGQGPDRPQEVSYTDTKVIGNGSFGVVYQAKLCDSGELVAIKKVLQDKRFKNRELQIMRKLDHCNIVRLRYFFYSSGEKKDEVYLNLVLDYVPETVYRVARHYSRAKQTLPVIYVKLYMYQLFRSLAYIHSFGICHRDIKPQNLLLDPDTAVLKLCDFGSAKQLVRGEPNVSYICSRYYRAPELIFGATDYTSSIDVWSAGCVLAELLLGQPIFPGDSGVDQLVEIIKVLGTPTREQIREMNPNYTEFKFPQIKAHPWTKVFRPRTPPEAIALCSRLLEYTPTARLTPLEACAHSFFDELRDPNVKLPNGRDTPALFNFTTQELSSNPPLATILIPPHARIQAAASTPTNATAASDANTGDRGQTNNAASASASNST

Take `COC(=O)C(C)Sc1ccc2nnc(-c3cccs3)n2n1` (stereo not drawn): the IC50 in [1] stood at 200 nM; in [3], 535 nM. In series [2], the solubility kinetic is 72 µM (≈ 23.1 µg/mL). The efflux ratio in the series on P-gp stood at 0.8. For the same compound, in series [4], the Papp was 28 ×10⁻⁶ cm/s. For the same compound, the Ratio IC50 in the series filed under Homo sapiens [5] was 2.7.

With `FC(F)(F)c1cccc(Sc2ccc3nnc(-c4cscn4)n3n2)c1`, the IC50 in series [1] came to 35 nM; in series [3] it was 140 nM; in series [6] it was 2110 nM. In the series filed under Homo sapiens [5], the Ratio IC50 was determined as 4.

On to `CC(C)(C)c1cccc(Sc2ccc3nnc(-c4cncs4)n3n2)c1`, for which the IC50 in series [1] came out at 30 nM; in series [3], 75 nM; in [6] it was 1390 nM. Moreover, in the series filed under Homo sapiens [5], the Ratio IC50 is 2.5.

For `Clc1cccc(Sc2ccc3nnc(-c4cncs4)n3n2)c1`, the values for the IC50 in [1], in [3] and in series [6] were 8 nM, 31 nM and 1400 nM, respectively. For the same compound, in the series filed under Homo sapiens [5], the Ratio IC50 is 3.9.

As to `CC(Sc1ccc2nnc(-c3cccs3)n2n1)C(N)=O` (stereo not drawn), the figures for the IC50 in series [1], in series [3] and in [6] were 48 nM, 98 nM and 3030 nM, respectively. The solubility kinetic in [2] was 12 µM (≈ 3.66 µg/mL). Moreover, the Ratio IC50 in the series listed under Homo sapiens [5] was 2.

On to `COC(=O)[C@H](C)Sc1ccc2nnc(-c3cccs3)n2n1`, for which the IC50 in series [1] was 215 nM; in series [3], 458 nM. Also, the solubility kinetic in [2] is 99 µM (≈ 31.7 µg/mL). Further, the Ratio IC50 in the series filed under Homo sapiens [5] was 2.1.

As to `Brc1cccc(Sc2ccc3nnc(-c4cncs4)n3n2)c1`, the results for the IC50 in series [1], in series [3] and in [6] were 6 nM, 32 nM and 683 nM, respectively. Moreover, in the series listed under Homo sapiens [5], the Ratio IC50 was 5.3.

Take `FC(F)(F)c1cccc(Sc2ccc3nnc(-c4ccccc4)n3n2)c1`: the Stability result is “Unstable” in the series on Liver microsomes [7] and “Stable” in the series on Liver microsomes [9]. The inhibition in series [8], in [10], in series [11], in [12], in series [13] and in series [14] was less than 18% throughout. The inhibition in series [15], in series [16], in [17], in series [18], in [19] and in series [20] was less than 18% throughout. Besides, the inhibition (in [21]; in the series listed under Homo sapiens [22]; in series [23]; in series [24]; in series [25]; in series [26]) was less than 18% in each case. In series [27], this compound registered an inhibition of less than 18%. Moreover, the IC50 in series [1] was found to be 50 nM; in series [3], 242 nM. In addition, the solubility kinetic in series [2] was determined as 9 µM (≈ 3.35 µg/mL). In [4], the Papp came out at 2.1 ×10⁻⁶ cm/s. Also, the Ratio IC50 in the series listed under Homo sapiens [5] was 4.8.

Turning to `FC(F)(F)c1cccc(Sc2ccc3nnc(-c4nccs4)n3n2)c1`, the results for the IC50 in [1], in series [3] and in series [6] were 25 nM, 88 nM and 1730 nM, respectively. Moreover, the Ratio IC50 in the series listed under Homo sapiens [5] was determined as 3.5.

Consider `FC(F)(F)c1cccc(Sc2ccc3nnc(-c4ccn[nH]4)n3n2)c1`, for which the IC50 in [1] came to 13 nM; in series [3], 53 nM; in [6], 1020 nM. In the series filed under Homo sapiens [5], the Ratio IC50 is 4.1.

In the case of `FC(F)(F)c1cccc(Sc2ccc3nnc(-c4cccs4)n3n2)c1`, the IC50 in series [1] was 23 nM; in series [3] it was 75 nM; in [6] it was 1660 nM. Also, the solubility kinetic in [2] is 8 µM (≈ 3.03 µg/mL). Further, the Ratio IC50 in the series listed under Homo sapiens [5] was determined as 3.3.

On to `FC(F)(F)c1cccc(Sc2ccc3ncc(-c4cccs4)n3c2)c1`, for which the IC50 amounted to 1310 nM in series [1] and 4220 nM in [3]. Also, the solubility kinetic in series [2] came out at 11 µM (≈ 4.14 µg/mL). For the same compound, the Ratio IC50 in the series listed under Homo sapiens [5] was found to be 3.2.

Take `FC(F)(F)c1cccc(Sc2ccc3nnc(-c4cncs4)n3n2)c1`: the figures for the IC50 in [1], in [3] and in series [6] were 18 nM, 74 nM and 780 nM, respectively. For the same compound, the Ratio IC50 in the series listed under Homo sapiens [5] turned out to be 4.1.

Usually IC50 stands for the concentration needed to halve the response being measured. As usually defined, the efflux ratio is a quotient of directional permeabilities that is used to spot active efflux. What is called inhibition is the percentage by which the read-out fell short of the control. Read a low inhibition as little suppression.

For the origin of these results see ChEMBL document CHEMBL2346543, “Triazolopyridazine LRRK2 kinase inhibitors” (Bioorg Med Chem Lett, 2013).
